Results from different studies.
Compare with care: the assays were run in different laboratories.
Target: Casein kinase II subunit alpha' (CSNK2A2, Homo sapiens, UniProt P19784)

With `COc1ccc2c(O[C@@H]3C[C@H]4C(=O)N[C@]5(C(=O)O)CC5/C=C\CCCCC[C@H](NC(=O)OC5CCCC5)C(=O)N4C3)cc(-c3csc(NC(=O)C(C)C)n3)nc2c1C` (stereo partly drawn) the remaining binding was 100% (cell-free assay, competition with immobilised ligand; 1 µM).
`C=CC(=O)Nc1cc(Nc2nccc(Nc3cc(Cl)c(F)cc3C(C)(C)O)n2)c(OC)cc1N1CC[C@@H](N(C)C)C1` gave an inhibition of -6% (enzyme activity, inhibitor; 1 µM).
The remaining binding of `CS(=O)(=O)c1cc(C2(NC(=O)c3cncc4c3cnn4-c3ccc(F)cc3)CC2)ccn1` is reported as 80% (cell-free assay, competition with immobilised ligand; 1 µM).
`O=C1NC(=O)c2cc(Nc3ccc(F)cc3)c(Nc3ccc(F)cc3)cc21` gave a remaining signal of 104% (cell-free assay, inhibitor; 0.5 µM).
With `COc1cccc2c(NCc3ccccc3)nc(-n3c(N)nc4ccccc43)nc12` the inhibition was -11.7% (target engagement in cells, inhibitor, chemoproteomics; 20 mM).
`Cn1cnc(Br)c1C1=CN(c2ncnc3[nH]cnc23)CCS1` has an inhibition of 19.7% (enzyme activity, inhibitor, radiometric; 50 nM).
`CSc1cccnc1N1CCN(Cc2nc3ccccc3[nH]2)CC1` has a remaining binding of 100% (cell-free assay, competition with immobilised ligand; 1 µM).
`CCN(CC)CCNC(=O)c1c(C)[nH]c(/C=C2\C(=O)Nc3ccc(F)cc32)c1C` has an inhibition of 49% (enzyme activity, inhibitor; 10 µM).
For `CC(C)CC(=O)N1CCc2nc(-c3ccc(Br)cc3)nc(N(C)Cc3ccccc3)c2C1`, the remaining binding was 88% (cell-free assay, competition with immobilised ligand; 0.1 µM).
The inhibition of `CNC(=O)c1cc(Oc2ccc(NC(=O)Nc3ccc(Cl)c(C(F)(F)F)c3)cc2)ccn1` is reported as -33% (enzyme activity, inhibitor; 0.3 µM).
The remaining binding of `O=C(NCCCC1CCCCC1)c1ccc(CNC(=O)c2cnn(-c3ccccc3)c2C(F)(F)F)cc1` is reported as 88% (cell-free assay, competition with immobilised ligand; 0.1 µM).
`CCN(CC)c1ccc(C2=NNC(=O)CC2C)cc1[N+](=O)[O-]` (stereo not drawn) has a remaining activity of 103% (enzyme activity, inhibitor; 10 µM).
With `c1ccc(CNc2nc(N3CCOc4ccccc43)nc3c2CCCC3)cc1` the inhibition was -34.4% (target engagement in cells, inhibitor, chemoproteomics; 20 mM).
For `O=C(NC[C@@H]1[C@H]2CN(C(=O)OCc3cc(C(F)(F)F)cc(C(F)(F)F)c3)C[C@@H]12)c1ccc2[nH]nnc2c1`, the remaining binding was 92% (cell-free assay, competition with immobilised ligand; 1 µM).
The remaining signal of `O=C1Nc2ccc(Cl)cc2C1=Cc1cc(Cl)c(O)c(Cl)c1` is reported as 33.3% (cell-free assay; 0.5 µM).
`COc1cc2ncnc(Nc3ccc(Oc4ccccc4)c(C)c3C)c2cc1OC` gave an inhibition of -1% (enzyme activity, inhibitor; 1 µM).
`CC(C)(C)c1nc(-c2cccc(NS(=O)(=O)c3c(F)cccc3F)c2F)c(-c2ccnc(N)n2)s1` gave a remaining activity of 84% (enzyme activity, inhibitor, radiometric; 1 µM).
`CCCOc1ccc(OC)c(F)c1C(=O)c1ccc(C(=O)N[C@@H]2CNC[C@H]2NC(=O)c2ccc3[nH]ncc3c2)cc1` has a remaining activity of 93% (enzyme activity, inhibitor; 10 µM).
With `Cc1ccc(Nc2nccc(N(C)c3ccc4c(C)n(C)nc4c3)n2)cc1S(N)(=O)=O` the inhibition was -14% (enzyme activity, inhibitor; 10 µM).
`Cc1cc(NC(=O)c2cccc3cc(-c4cccc5[nH]nc(N)c45)ccc23)ccc1F` has an activity vs control of 109% (enzyme activity, inhibitor; 0.1 µM).
The activity vs control of `CC(C)c1ccc(NC(=O)c2cccs2)c(-c2nc3ccccc3[nH]c2=O)c1` is reported as 121% (enzyme activity, inhibitor; 1 µM).
For `Cc1ccc(C(=O)Nc2ccc(CN3CCN(C)CC3)c(C(F)(F)F)c2)cc1C#Cc1cnc2cccnn12`, the remaining activity was 94% (enzyme activity, inhibitor; 23.5 nM).
`Cc1sc(C(=O)NC2COC2)cc1-n1cc(NC(=O)Nc2c(F)cccc2Cl)cn1` has a remaining activity of 95.5% (enzyme activity, inhibitor; 10 µM).
With `O=C(Nc1cccnn1)N1CCC(=Cc2cccc(Oc3ccc(C(F)(F)F)cn3)c2)CC1` the remaining binding was 100% (cell-free assay, competition with immobilised ligand; 1 µM).
